Assay outcomes from PubChem.
In the library only some 2.7% were active in any assay of this set; here they are far more common.
RBBP9 inh = human RBBP9 inhibitors, primary screen, biochemical, fluorescence polarization, FP-Rh probe, HTS. Serine hydrolase RBBP9 (Homo sapiens), O75884. recombinant RBBP9. inhibition, % at 7.94 µM. 220,000 tested, 0.2% active;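 active = inhibition above the campaign mean of all tested compounds plus 3 SD, cut at about 14% in these data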
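System: RBBP9 protein / Buffer or medium: Tris/NaCl buffer pH 8.0 with 0.1% Pluronic / Probe or stimulus: Serine-hydrolase probe FP-Rh, 375 nM pre-mixing / Dosing: 7.94 µM single dose, 0.794% DMSO / Times: enzyme-compound preincubation 30 min, then probe labeling 45 min, 25 °C / Technique: fluorescence polarization (mP), excitation 525 nm, emission 598 nm / Replication: singlicate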
PAFAH1B3 FP inh = PAFAH1B3 enzyme inhibitors, primary screen, biochemical, fluorescence polarization, human; Platelet-activating factor acetylhydrolase IB subunit alpha1 (Homo sapiens), Q15102; recombinant PAFAH1B3, FP-rhodamine probe; inhibition, % at 3.39 µM; 340,000 tested, 0.28% active; AID 492972, 2010;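 active = inhibition above the screen-wide average of all tested compounds plus 3 SD, cut at about 25% in these data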
pPAFAH inh = pPAFAH enzyme inhibitors, primary screen, biochemical, fluorescence polarization, human; Platelet-activating factor acetylhydrolase (Homo sapiens), Q13093; recombinant pPAFAH, FP-rhodamine probe fluorescence polarization; inhibition, % at 3.39 µM; 330,000 tested, 1.5% active;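 active = inhibition above the mean inhibition across the screen plus 3 SD, cut at about 25% in these data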;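 note: inhibitors block binding of the rhodamine activity-based probe so polarization drops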
Target sequence (Q13093 whole entry, looked up): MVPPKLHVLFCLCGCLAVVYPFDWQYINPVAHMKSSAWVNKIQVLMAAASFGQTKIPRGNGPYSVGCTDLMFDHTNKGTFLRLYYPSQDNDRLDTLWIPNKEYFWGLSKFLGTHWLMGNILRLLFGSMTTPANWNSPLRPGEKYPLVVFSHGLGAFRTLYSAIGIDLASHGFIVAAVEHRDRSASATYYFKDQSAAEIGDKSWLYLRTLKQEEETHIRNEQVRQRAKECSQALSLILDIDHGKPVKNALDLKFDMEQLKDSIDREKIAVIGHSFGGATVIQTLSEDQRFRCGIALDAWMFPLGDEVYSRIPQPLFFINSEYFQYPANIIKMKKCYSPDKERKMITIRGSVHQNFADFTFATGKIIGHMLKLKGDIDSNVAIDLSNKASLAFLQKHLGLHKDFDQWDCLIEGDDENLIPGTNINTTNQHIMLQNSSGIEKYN
PAFAH1B2 FP inh = PAFAH1B2 enzyme inhibitors, primary screen, biochemical, fluorescence polarization, human; inhibition, % at 3.39 µM; 340,000 tested, 1.2% active; Platelet-activating factor acetylhydrolase IB subunit alpha2 (Homo sapiens), P68402; AID 492953, 2010; recombinant PAFAH1B2, FP-rhodamine activity probe;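 active = inhibition above the mean of all tested compounds plus 3 SD, cut at about 24% in these data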
PAFAH2 FP inh = PAFAH2 enzyme inhibitors, primary screen, biochemical, fluorescence polarization, human | recombinant PAFAH2, FP-rhodamine activity probe | inhibition, % at 3.39 µM | 340,000 tested, 0.99% active;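 active = inhibition above the mean over all tested compounds plus 3 SD, cut at about 30% in these data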;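 note: inhibitors block probe labeling of enzyme so polarization drops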
Large screens that a line does not name were inactive.

COc1ccc(NC(=O)C23CC4CC(CC(Cl)(C4)C2)C3)cc1S(=O)(=O)N1CCOCC1	PAFAH1B2 FP inh 27 (no result: RBBP9 inh)
O=C(CNS(=O)(=O)c1ccc2ccccc2c1)OCc1csc(-c2ccccc2)n1	PAFAH1B2 FP inh 28
O=C(O)Cc1nc2nc3c(c(=O)n2[nH]1)CCCC3	none
O=C(Cc1ccccc1)Nc1ccc(N2CCCC2)cc1	pPAFAH inh 33
c1ccc(-c2nnc3sc(-c4ccncc4)nn23)cc1	none
COc1cc(OC)c(NC(=O)CCNS(=O)(=O)c2ccc3c(c2)oc(=O)n3C)cc1Cl	pPAFAH inh 24.7
COCc1ccc(-c2c(-c3ccsc3)sc3ccccc23)cc1	pPAFAH inh 25 (no result: RBBP9 inh)
Cc1ccc(N(CC(N)=O)C2SC(=O)N(Cc3ccccc3)C2=O)cc1 (stereo unspecified)	PAFAH1B2 FP inh 26
Nc1nc(Sc2ccc([N+](=O)[O-])c3nonc23)c2[nH]cnc2n1	PAFAH1B3 FP inh 38, PAFAH2 FP inh 30 (no result: RBBP9 inh, pPAFAH inh)
Cc1ccc(-c2cc3ccccc3nc2N2CCOCC2)cc1	pPAFAH inh 26 (no result: PAFAH1B3 FP inh, PAFAH1B2 FP inh, PAFAH2 FP inh)
COc1ccc(C(C)C)cc1S(=O)(=O)NC1CCCC1	none (no result: RBBP9 inh)
CCn1c(=O)c(=O)n(CC)c2cc(S(=O)(=O)Nc3ccc(C)cc3)ccc21	pPAFAH inh 26
O=C(NNS(=O)(=O)c1ccc2ccccc2c1)c1cc(-c2ccccn2)nc2ccccc12	PAFAH1B2 FP inh 26.0
COc1cc(N(C)C)c([N+](=O)[O-])cc1C(=O)N1CCN(Cc2ccccc2)CC1	none
O=C(COC(=O)C12CC3CC(CC(Br)(C3)C1)C2)Nc1cccc(S(=O)(=O)N2CCOCC2)c1	PAFAH1B2 FP inh 31 (no result: RBBP9 inh)
CCOc1ccccc1C(=O)NCC(=O)NCCSc1ccc(Br)cc1	PAFAH1B2 FP inh 28 (no result: RBBP9 inh, pPAFAH inh)
Cc1ccc(S(=O)(=O)/N=C2\C=C(NS(=O)(=O)c3ccccc3)C(=O)c3ccccc32)c(C)c1	none (no result: RBBP9 inh, pPAFAH inh)
N#CC1=C(N)C2=CCCC[C@H]2[C@H](c2ccc(Br)cc2)C1(C#N)C#N	pPAFAH inh 28
CCCCCCc1cc2cc(S(=O)(=O)c3ccc(F)cc3)c(=O)oc2cc1O	none
COc1ccc(NC(=O)COC(=O)CCNS(=O)(=O)c2ccc(Cl)cc2)cc1	none
COc1ccc(CCNC(=O)C(=O)NCC2OCCN2S(=O)(=O)c2ccccc2)cc1 (stereo unspecified)	none (no result: RBBP9 inh)
COc1ccc(Cl)cc1NC(=O)CN1CCC(n2nnc3ccccc32)CC1	pPAFAH inh 25.3
O=C(Nc1c(C(=O)O)[nH]c2ccccc12)NC1CCCCC1	PAFAH1B2 FP inh 27, PAFAH2 FP inh 45
Cc1ccc(SCCNC(=O)c2ccccc2)cc1	PAFAH1B2 FP inh 27
CSc1nc2c(c(=O)n1Cc1ccccc1)SC(C)C2 (stereo unspecified)	none
c1ccc(OCc2nn3c(Cn4nnc5ccccc54)nnc3s2)cc1	PAFAH1B2 FP inh 24
COc1cccc(-c2nc(-c3ccccc3)c(-c3ccccc3)[nH]2)c1OCC(=O)O	PAFAH1B2 FP inh 24 (no result: RBBP9 inh, pPAFAH inh)
Cc1ccc(CSc2nnc(NC(=O)C3COc4ccccc4O3)s2)cc1 (stereo unspecified)	PAFAH1B2 FP inh 31
COc1ccc(OC)c(NC(=O)CCNS(=O)(=O)c2ccc3c(c2)oc(=O)n3C)c1	none
O=C(Nc1ccc(O)cc1)c1cc2n(n1)C(C(F)(F)F)CC(c1ccco1)N2 (stereo unspecified)	none
CCCNC(=O)c1ccc2c(=O)c(O)c(-c3cccc(Br)c3)[nH]c2c1	pPAFAH inh 28 (no result: RBBP9 inh)
CCCCN(CC(O)COc1cccc(C)c1)CC(O)COc1cccc(C)c1 (stereo unspecified)	none (no result: RBBP9 inh)
COc1ccc(N(Cc2cc3ccc(C)cc3[nH]c2=O)C(=O)C2CCCO2)cc1 (stereo unspecified)	none
CCc1nnc(NC(=O)CN2CCN(Cc3ccccc3Cl)CC2)s1	none (no result: RBBP9 inh)
O=C(O)COc1ccccc1/C=N/NC(=O)CSc1nnc(SCc2ccc(Cl)cc2)s1	pPAFAH inh 27, PAFAH1B2 FP inh 43
CCCCc1n[nH]c(=S)n1Cc1ccccc1	none
O=c1c2c([N+](=O)[O-])cc([N+](=O)[O-])cc2sn1-c1ccc(Br)cc1	RBBP9 inh 17
c1ccc(Cc2nn3c(Cn4nnc5ccccc54)nnc3s2)cc1	none
O=c1cc(CO)occ1OCc1ccccc1	none
